Values joined by “and” are separate entries in the source; they are usually repeats but may differ in a detail not shown here. Equal entries are not always repeated.
What was measured:
Rattus norvegicus [1] = experiment: Change in mean aortic flow after iv administration of 1600 ug/Kg in anesthetized rats; type: functional
Outline: (§1)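 Male Wistar rats (299 ± 3 g) were anesthetized with ethylurethane ip, tracheally cannulated and breathing spontaneously, at 37 °C, and stabilized for 60 min. Doses of 50-3200 µg/kg (ratio 2.0) in saline were injected by femoral vein, 50 µL each. Recordings: femoral arterial BP, electromagnetic abdominal-aortic flow, SV from integrated pulsatile flow, polygraphic RF. Peak changes, mean ± SE, n = 12 (n = 7 at 3200).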

Rattus norvegicus [2] = experiment: Change in stroke volume after iv administration of 1600 ug/Kg in anesthetized rats; type: functional; outline: as §1
Rattus norvegicus [3] = experiment: Change in systolic blood pressure after iv administration of 3200 ug/Kg in anesthetized rats; type: functional, Artery; outline: as §1
Rattus norvegicus [4] = experiment: Change in heart rate after iv administration of 400 ug/Kg in the presence of noradrenaline (agonist) in anesthetized rats; type: functional
Rattus norvegicus [5] = experiment: Change in mean aortic flow after iv administration of 400 ug/Kg in anesthetized rats; type: functional; outline: as §1
Rattus norvegicus [6] = experiment: Change in systolic blood pressure after iv administration of 800 ug/Kg compound (treatment with reserpine(5 mg/kg/day for 2 days, ip)in anesthetized rats; type: functional, Artery
Outline: (§2)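 Anesthetized rats, n = 6 per group, received iv doses of 200–1600 µg/kg (ratio 2.0) either alone (control) or under pretreatment: continuous iv papaverine infusion 1 mg/kg/min, reserpine 5 mg/kg/day ip for 2 days, or hexamethonium 5 mg/kg iv. Peak changes in BP, heart rate and dP/dt recorded; means ± SE, p < 0.05 versus control.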

Rattus norvegicus [7] = experiment: Change in heart rate after iv administration of 800 ug/kg compound (treatment with reserpine(5 mg/kg/day for 2 days, ip))in anesthetized rats; type: functional
Outline: (§3)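 Urethane-anesthetized male Wistar rats, 6 per group, received iv doses of 200-1600 µg/kg (ratio 2.0) given alone or under a pretreatment. Pretreatments were continuous iv papaverine infusion (1 mg/kg/min), reserpine 5 mg/kg/day ip for 2 days, or hexamethonium 5 mg/kg iv. Peak changes in femoral arterial BP and HR were recorded; values are mean ± SE.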

Rattus norvegicus [8] = experiment: Change in systolic blood pressure after iv administration of 400 ug/Kg in the presence of noradrenaline (agonist) in anesthetized rats; type: functional, Artery
Outline: (§4)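 Anesthetized male Wistar rats, two groups of 8, received 400 or 1600 µg/kg iv. Before and after this dose, iv agonist challenges were given: noradrenaline 1 µg/kg, adrenaline, acetylcholine 2.50 µg/kg, or isoprenaline. Systolic/diastolic BP, heart rate and dP/dt responses were recorded before (control) and after dosing; significance was set at p < 0.05 versus control.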

Rattus norvegicus [9] = experiment: Change in heart rate after iv administration of 1600 ug/Kg in the presence of isoprenaline (agonist) in anesthetized rats; type: functional
Outline: (§5)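 Urethane-anesthetized male Wistar rats (16 rats, two equal groups) received 400 or 1600 µg/kg compound iv. Cardiovascular responses to iv agonist boluses (noradrenaline 1 µg/kg, acetylcholine 2.50 µg/kg, adrenaline, isoprenaline) were measured before and after compound dosing. Peak responses are given as mean ± SE; p < 0.05 versus control mean.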

Rattus norvegicus [10] = experiment: Maximum rate of rise of the left ventricular isovolumetric pressure was measured after iv administration of 1600 ug/Kg in anesthetized rats; type: functional, Heart left ventricle
Outline: (§6)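 Urethane-anesthetized (10% w/v, […] ip in saline) adult male Wistar rats, trachea cannulated, breathing spontaneously, 37 °C. Femoral artery catheter for blood pressure, femoral vein for dosing. Sequential iv doses 50–3200 µg/kg (ratio 2.0) in saline, each given after parameters returned to baseline. Peak changes recorded; means ± SE, n = 12 (n = 7 at 3200 µg/kg).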

Rattus norvegicus [11] = experiment: Change in heart rate after iv administration of 50 ug/Kg in anesthetized rats; type: functional; outline: as §1
Rattus norvegicus [12] = experiment: Change in diastolic blood pressure after iv administration of 1600 ug/Kg in the presence of adrenaline (agonist) in anesthetized rats; type: functional, Artery; outline: as §5
Rattus norvegicus [13] = experiment: Change in respiratory frequency after iv administration of 800 ug/Kg in anesthetized rats; type: functional; outline: as §1
Rattus norvegicus [14] = experiment: Change in heart rate after iv administration of 400 ug/Kg in the presence of acetylcholine (agonist) in anesthetized rats; type: functional; outline: as §5
Rattus norvegicus [15] = experiment: Change in diastolic blood pressure after iv administration of 1600 ug/Kg compound (treatment with papaverine(1 mg/Kg/min, iv)in anesthetized rats; type: functional, Artery
Outline: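 In anesthetized male Wistar rats, responses to iv compound (200–1600 µg/kg, ratio 2.0) were measured alone and under three pretreatments: continuous iv papaverine infusion (1 mg/kg/min), ip reserpine (5 mg/kg/day for 2 days), or iv hexamethonium (5 mg/kg). Peak changes are given as mean ± SE, n = 6 per group; p < 0.05 versus control.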

Rattus norvegicus [16] = experiment: Change in diastolic blood pressure after iv administration of 400 ug/Kg in the presence of isoprenaline (agonist) in anesthetized rats; type: functional, Artery; outline: as §5
Rattus norvegicus [17] = experiment: Change in mean aortic flow after iv administration of 800 ug/Kg in anesthetized rats; type: functional; outline: as §1
Rattus norvegicus [18] = experiment: Change in systolic blood pressure after iv administration of 50 ug/Kg in anesthetized rats; type: functional, Artery; outline: as §6
Rattus norvegicus [19] = experiment: Change in stroke volume after iv administration of 50 ug/Kg in anesthetized rats; type: functional; outline: as §1
Rattus norvegicus [20] = experiment: Change in systolic blood pressure after iv administration of 400 ug/Kg in the presence of adrenaline (agonist) in anesthetized rats; type: functional, Artery; outline: as §4
Rattus norvegicus [21] = experiment: Change in heart rate after iv administration of 800 ug/Kg compound (treatment with hexamethonium (5 mg/Kg, iv)in anesthetized rats; type: functional; outline: as §3
Rattus norvegicus [22] = experiment: Maximum rate of rise of the left ventricular isovolumetric pressure after iv administration of 800 ug/Kg compound (treatment with hexamethonium (5 mg/Kg, iv)in anesthetized rats; type: functional, Heart left ventricle; outline: as §2
Rattus norvegicus [23] = experiment: Maximum rate of rise of the left ventricular isovolumetric pressure after iv administration of 800 ug/Kg compound (treatment with reserpine(5 mg/kg/day for 2 days, ip)in anesthetized rats; type: functional, Heart left ventricle; outline: as §2
Rattus norvegicus [24] = experiment: Change in systolic blood pressure after iv administration of 1600 ug/Kg compound (treatment with reserpine(5 mg/kg/day for 2 days, ip)in anesthetized rats; type: functional, Artery; outline: as §3
Rattus norvegicus [25] = experiment: Change in diastolic blood pressure after iv administration of 200 ug/Kg in anesthetized rats; type: functional, Artery
Outline: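 Adult male Wistar rats under ip ethylurethane (10% w/v in saline, 1 mL/kg) with tracheal cannula and spontaneous breathing, kept at 37 °C. Arterial BP was recorded by femoral artery catheter; compound in saline (50 µL) was given via femoral vein at 50–3200 µg/kg, ratio 2.0. Peak change is given as mean ± SE, n = 12 (n = 7 at 3200 µg/kg).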

Rattus norvegicus [26] = experiment: Change in stroke volume after iv administration of 50 ug/Kgg in anesthetized rats; type: functional; outline: as §1
Rattus norvegicus [27] = experiment: Change in systolic blood pressure after iv administration of 800 ug/Kg compound (treatment with papaverine(1 mg/Kg/min, iv)in anesthetized rats; type: functional, Artery; outline: as §2

COc1ccc(C2C(c3ccc(OC)c(OC)c3)[C@H](C(=O)NCCCC/N=C(\N)NCC=C(C)C)[C@@H]2C(=O)NCCCC/N=C(\N)NCC=C(C)C)cc1OC (stereo not given in full) [CARACASANDIAMIDE] was tested, and the “Change in mean aortic flow” value (Rattus norvegicus [1]) was -49%, the Mean aortic flow (Rattus norvegicus [1]) was -36 mL/min and the “Change in stroke volume” value (Rattus norvegicus [2]) was -48%. For the same molecule, the Stroke volume (Rattus norvegicus [2]) was -97 µL, the BP (Rattus norvegicus [3]) was -48 mmHg and the “Change in BP” value (Rattus norvegicus [3]) was -46%. For the same molecule, the Heart rate (Rattus norvegicus [4]) was 23 beats min-1, the Mean aortic flow (Rattus norvegicus [5]) was -14 mL/min and the BP (Rattus norvegicus [6]) was -11 mmHg. For the same molecule, the Heart rate (Rattus norvegicus [7]) was -9 beats min-1, the BP (Rattus norvegicus [8]) was 31 mmHg and the Heart rate (Rattus norvegicus [9]) was 79 beats min-1. For the same molecule, the “Change in dP/dt” value (Rattus norvegicus [10]) was 60%, the dP/dt (Rattus norvegicus [10]) was 3676 mmHg s-1 and the “Change in heart rate” value (Rattus norvegicus [11]) was -3%. The Heart rate (Rattus norvegicus [11]) was -9 beats min-1, the BP (Rattus norvegicus [12]) was 3 mmHg and the “Change in respiratory frequency” value (Rattus norvegicus [13]) was -15 beats min-1 and -16%. The Heart rate (Rattus norvegicus [14]) was -30 beats min-1, the BP (Rattus norvegicus [15]) was -29 mmHg and the BP (Rattus norvegicus [16]) was -49 mmHg. The “Change in mean aortic flow” value (Rattus norvegicus [17]) was -34%, the Mean aortic flow (Rattus norvegicus [17]) was -25 mL/min and the BP (Rattus norvegicus [18]) was 17 mmHg. For the same molecule, the “Change in BP” value (Rattus norvegicus [18]) was 16%, the “Change in stroke volume” value (Rattus norvegicus [19]) was 36% and the BP (Rattus norvegicus [20]) was 21 mmHg. For the same molecule, the Heart rate (Rattus norvegicus [21]) was -57 beats min-1, the dP/dt (Rattus norvegicus [22]) was 4965 mmHg s-1 and the dP/dt (Rattus norvegicus [23]) was 720 mmHg s-1. The BP (Rattus norvegicus [24]) was -16 mmHg, the BP (Rattus norvegicus [25]) was -13 mmHg and the “Change in BP” value (Rattus norvegicus [25]) was -17%. For the same molecule, the Stroke volume (Rattus norvegicus [26]) was 73 µL and the BP (Rattus norvegicus [27]) was -22 mmHg.

Reference: ChEMBL document CHEMBL1132342, “Novel hypotensive agents from Verbesina caracasana. 6. Synthesis and pharmacology of caracasandiamide” (1999)
